Drawing on ChEMBL document CHEMBL4177548, “Neuroprotective Lignans from the Fruits of Schisandra bicolor var. tuberculata” (2017), this text covers Activity for 19 molecules.

For test [1], the system named is SH-SY5Y. In words: Neuroprotective activity against H2O2-induced cytotoxicity in human SH-SY5Y cells at 0.0032 to 2 uM pre-incubated for 2 hrs before H2O2 addition for 14 hrs by MTT assay relative to untreated control. It is filed as functional. The method, boiled down: (§1)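 Hydrogen peroxide injury: SH-SY5Y cells (DMEM, 10% FBS, penicillin/streptomycin) were seeded at 15 000 cells/well and left 24 h. They received test compounds at 0.0032, 0.08 or 2 μM for 2 h before 350 μM H2O2. MTT read-out followed at 14 h: DMSO dissolution, OD 570 nm. Viability is expressed as % of control, triplicate, means ± SEM, one-way ANOVA with Newman-Keuls.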

In test [2] the test system is SH-SY5Y. Description: Neuroprotective activity against Abeta (25 to 35)-induced cytotoxicity in human SH-SY5Y cells at 0.08 uM pre-incubated for 2 hrs before Abeta (25 to 35) addition for 14 hrs by MTT assay (reference value: 60.2 to 73.5%). It is filed as functional.
The subject of test [3] is SH-SY5Y. In words: Neuroprotective activity against Abeta (25 to 35)-induced cytotoxicity in human SH-SY5Y cells at 0.0032 uM pre-incubated for 2 hrs before Abeta (25 to 35) addition for 14 hrs by MTT assay (reference value: 60.2 to 73.5%). It is filed as functional.
Test [4] deals with SH-SY5Y. In words: Neuroprotective activity against CoCl2-induced cytotoxicity in human SH-SY5Y cells at 0.0032 uM pre-incubated for 2 hrs before CoCl2 addition for 14 hrs by MTT assay relative to untreated control. It is filed as functional, cell-based. The method, boiled down: (§2)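 SH-SY5Y cells were kept in DMEM with 10% FBS plus penicillin/streptomycin and plated at 15 000 cells/well for 24 h. They were pretreated 2 h with compound (0.0032, 0.08, 2 μM), then challenged with 300 μM CoCl2 (chosen to give 50–70% viability). After 14 h, MTT was added, DMSO-solubilised and read at 570 nm. Values are normalized to control (100%), means ± SEM of three replicates.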
A general note: Tetrazolium dyes change colour on reduction, which living cells bring about.

Test [5] concerns SH-SY5Y. Description: Neuroprotective activity against Abeta (25 to 35)-induced cytotoxicity in human SH-SY5Y cells at 2 uM pre-incubated for 2 hrs before Abeta (25 to 35) addition for 14 hrs by MTT assay (reference value: 60.2 to 73.5%). It is filed as functional.
Test [6] deals with SH-SY5Y. In words: Neuroprotective activity against Abeta (25 to 35)-induced cytotoxicity in human SH-SY5Y cells at 0.0032 to 2 uM pre-incubated for 2 hrs before Abeta (25 to 35) addition for 14 hrs by MTT assay relative to untreated control. It is filed as functional.
In test [7] the test system is SH-SY5Y. In words: Neuroprotective activity against H2O2-induced cytotoxicity in human SH-SY5Y cells at 0.0032 uM pre-incubated for 2 hrs before H2O2 addition for 14 hrs by MTT assay relative to untreated control. It is filed as functional, cell-based. In short, it runs like this:
as §1

The subject of test [8] is SH-SY5Y. In words: Neuroprotective activity against CoCl2-induced cytotoxicity in human SH-SY5Y cells at 0.0032 to 2 uM pre-incubated for 2 hrs before CoCl2 addition for 14 hrs by MTT assay relative to untreated control. It is filed as functional. In short, it runs like this:
as §2

Test [9] has as its system SH-SY5Y. In words: Neuroprotective activity against Abeta (25 to 35)-induced cytotoxicity in human SH-SY5Y cells at 50 uM pre-incubated for 2 hrs before Abeta (25 to 35) addition for 14 hrs by MTT assay (reference value: 60.2%). It is filed as functional, cell-based.

The source made the active and inactive calls. The rule behind the calls is not given here.

Consider `COc1cc(C[C@@H](C)[C@H](C)Cc2ccc3c(c2)OCO3)ccc1O`, for which the Activity is above 15% in [1], 77.1% in [2], 73.5% in test [3] and 72% in test [5]. In test [4], the outcome was Active.

`COc1cc(C[C@@H](C)[C@H](C)[C@@H](O)c2ccc3c(c2)OCO3)ccc1O`: the Activity in test [6] is recorded as above 15%; in [1] it was above 15%; in test [2], 83.3%; in test [3], 81.6%; in test [8] it was above 15%; in test [5], 76.6%. For the same molecule, the result in test [7] and in test [4] was Active.

As for `COc1ccc([C@H]2O[C@@H](c3ccc(OC)c(OC)c3)[C@H](C)[C@@H]2C)cc1OC` [GALGRAVIN], the Activity is recorded as above 15% in test [6]; above 15% in test [1]; 92.9% in test [2]; 76.9% in test [3]; 86.7% in [5].

For the molecule `COc1cc(C[C@@H](C)[C@H](C)Cc2ccc(O)c(OC)c2)ccc1O` [(-)-DIHYDROGUAIARETICACID], the outcome in test [7] and in [4] was Active. In addition, the Activity in [2] is 85.1%; in test [3], 79.2%; in test [8], above 15%; in test [5], 80.8%.

`COc1ccc(C(=O)O[C@H](c2ccc(OC)c(OC)c2)[C@@H](C)C(C)=O)cc1OC`: the Activity in test [6] is listed as above 15%; in test [2], 85.1%; in test [3] it was 78.4%; in [5], 80.4%. The outcome in test [4] was Active.

For `COc1cc(C[C@@H](COC(C)=O)[C@@H](C)Cc2ccc(O)c(OC)c2)ccc1O`, the Activity in test [6] is reported as above 15%; in test [1], above 15%; in test [2], 81%; in test [3], 74.1%; in test [5], 83.2%.

For `COc1cc(C[C@H](C)[C@H](CO)Cc2ccc3c(c2)OCO3)ccc1O`, the Activity in [6] was above 15%; in test [2] it was 88.2%; in test [3], 75.8%; in test [5], 82.4%. Moreover, the result in test [4] was Active.

`COc1cc(C[C@H](C)[C@H](COC(C)=O)Cc2ccc3c(c2)OCO3)ccc1O`: the Activity in [6] is on record as above 15%; in test [1], above 15%; in [2] it was 80.2%; in test [3], 73.1%; in [5], 87%.

Consider `COc1cc(C[C@H](CO)[C@H](C)Cc2ccc3c(c2)OCO3)ccc1O`, for which the Activity in test [2] was determined as 83.6%; in test [3], 70.8%; in test [5], 84.2%.

Take VITAMIN E: the Activity in [9] amounted to 72.5%.

Regarding `C=C(Cc1ccc2c(c1)OCO2)[C@H](C)Cc1ccc(O)c(OC)c1`, the Activity in [6] is on record as above 15%; in test [2], 78.5%; in test [3], 84.7%; in [5], 78.1%. Moreover, the outcome in test [7] was Active.

With `COc1cc([C@H]2O[C@@H](c3ccc4c(c3)OCO4)[C@H](C)[C@H]2COC(C)=O)ccc1O`, the Activity in [6] is reported as above 15%; in test [1] it was above 15%; in test [2], 88.6%; in test [3], 68.6%; in test [5] it was 79.3%. Further, the outcome in test [7] and in test [4] was Active.

For the molecule `COc1cc([C@H]2O[C@@H](c3ccc(OC)c(OC)c3)[C@H](C)[C@H]2C)ccc1O`, the Activity came out at 75.3% in test [2], 81.7% in [3] and 75.3% in test [5]. Further, the outcome in test [4] was Active.

`C[C@@H]1[C@@H](CO)[C@H](c2ccc3c(c2)OCO3)O[C@H]1c1ccc2c(c1)OCO2`: the Activity in test [6] is on record as above 15%; in test [2], 94.3%; in test [3], 71.3%; in test [5], 87.3%. Besides, the outcome in [4] was Active.

On to `COc1cc(C[C@H](CO)[C@H](C)Cc2ccc(O)c(OC)c2)ccc1O`, for which the Activity was above 15% in [1], 74.3% in test [2], 77.4% in [3] and 69.2% in test [5].

For `COc1cc(C[C@@H](COC(C)=O)[C@@H](C)Cc2ccc3c(c2)OCO3)ccc1O`, the Activity in test [2] was 80.8%; in test [3], 68.3%; in test [5], 69%.

For `COc1ccc([C@@H]2O[C@@H](c3ccc(O)c(OC)c3)[C@@H](C)[C@H]2C)cc1O`, the Activity is above 15% in test [6], 77.1% in [2], 64.5% in [3] and 71% in [5].

`COc1ccc([C@H]2O[C@H](c3ccc(OC)c(OC)c3)[C@@H](C)[C@H]2C)cc1OC` [GANSCHISANDRINE]: the Activity was above 15% in [6]; 85.3% in [2]; 75.1% in [3]; above 15% in test [8]; 79.8% in test [5].

Take `COc1cc([C@H]2c3cc4c(cc3C[C@@H](C)[C@@H]2C)OCO4)ccc1O`: the Activity is given as above 15% in test [6], 71.9% in [2], 84.5% in test [3] and 75.7% in test [5]. Further, the outcome in test [4] was Active.
